ChEMBL document CHEMBL4387781, “Optimization of oxadiazole derivatives with a spirocyclic cyclohexane structure as novel GPR119 agonists” (Bioorg Med Chem Lett, 2019)
The source made the active and inactive calls. No cut-off for these calls is given here.

Tests used:
[1] = target: T1, Glucose-dependent insulinotropic receptor (Homo sapiens, UniProt Q8TDV5); assay: Agonist activity at recombinant human GPR119 expressed in HEK293 cells assessed as increase in intracellular cAMP accumulation measured after 30 mins; assay type: functional, cell-based
T1 sequence (Q8TDV5 whole entry): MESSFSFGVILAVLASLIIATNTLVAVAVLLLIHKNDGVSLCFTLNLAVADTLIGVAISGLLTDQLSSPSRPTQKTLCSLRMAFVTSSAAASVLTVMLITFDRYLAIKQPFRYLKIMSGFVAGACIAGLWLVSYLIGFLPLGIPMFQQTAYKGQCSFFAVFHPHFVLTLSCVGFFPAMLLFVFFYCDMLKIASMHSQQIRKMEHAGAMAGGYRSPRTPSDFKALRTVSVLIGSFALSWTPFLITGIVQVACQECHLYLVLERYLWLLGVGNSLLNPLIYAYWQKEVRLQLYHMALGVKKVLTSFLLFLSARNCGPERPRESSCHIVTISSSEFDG

[2] = target: T2, Glucose-dependent insulinotropic receptor (Homo sapiens) (UniProt Q8TDV5); assay: Agonist activity at recombinant human GPR119 expressed in HEK293 cells assessed as increase in intracellular cAMP accumulation measured after 30 mins relative to oleoylethanolamide; assay type: functional, cell-based
T2 sequence (whole entry): T1 sequence (Q8TDV5 whole entry)

[3] = Stability in human liver microsomes assessed as parent compound remaining at 5 uM measured after 1 hr; assay type: ADME, Microsome; conditions: read-out: Stability
Procedure, shortened: (§1)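 Compound at 5 μM incubated 1 hour with human or rat liver microsomes (0.2 mg/mL); percent of parent remaining reported.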

[4] = Stability in rat liver microsomes assessed as parent compound remaining at 5 uM measured after 1 hr; assay type: ADME, Microsome; conditions: read-out: Stability; procedure, shortened: as §1
[5] = Terminal half life in Sprague-Dawley rat at 1 mg/kg, iv; assay type: ADME, organism-based; conditions: in vivo, read-out: beta t1/2 (converted)
Procedure, shortened: (§2)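 Sprague-Dawley rats given 1 mg/kg intravenously or 3 mg/kg orally; t1/2β, CL, Vdss and MRT from IV dosing, oral bioavailability from PO dosing.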

[6] = Clearance in Sprague-Dawley rat at 1 mg/kg, iv; assay type: ADME, organism-based; conditions: in vivo; procedure, shortened: as §2
[7] = Volume of distribution at steady state in Sprague-Dawley rat at 1 mg/kg, iv; assay type: ADME, organism-based; conditions: in vivo, read-out: Vdss; procedure, shortened: as §2
[8] = MRT in Sprague-Dawley rat at 1 mg/kg, iv; assay type: ADME, organism-based; conditions: in vivo; procedure, shortened: as §2
[9] = Oral bioavailability in Sprague-Dawley rat at 3 mg/kg; assay type: ADME, organism-based; conditions: in vivo; procedure, shortened: as §2
[10] = target: Cytochrome P450 3A4 (Homo sapiens, UniProt P08684); assay: Inhibition of CYP3A4 (unknown origin); assay type: ADME
Sequence of Cytochrome P450 3A4 (P08684 whole entry): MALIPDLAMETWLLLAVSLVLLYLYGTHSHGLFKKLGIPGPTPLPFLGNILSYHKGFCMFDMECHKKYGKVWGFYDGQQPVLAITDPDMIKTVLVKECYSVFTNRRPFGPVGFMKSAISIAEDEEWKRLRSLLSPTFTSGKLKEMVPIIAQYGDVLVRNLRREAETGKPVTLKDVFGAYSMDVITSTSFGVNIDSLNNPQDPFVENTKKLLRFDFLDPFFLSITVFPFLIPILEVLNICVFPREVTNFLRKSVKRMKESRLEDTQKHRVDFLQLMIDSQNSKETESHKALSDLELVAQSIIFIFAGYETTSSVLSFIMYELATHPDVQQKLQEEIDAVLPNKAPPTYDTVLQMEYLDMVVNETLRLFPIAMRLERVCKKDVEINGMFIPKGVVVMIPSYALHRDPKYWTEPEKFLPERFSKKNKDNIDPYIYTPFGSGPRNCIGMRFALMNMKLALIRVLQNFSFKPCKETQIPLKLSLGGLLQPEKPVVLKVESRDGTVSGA

[11] = target: Cytochrome P450 2D6 (Homo sapiens, UniProt P10635); assay: Inhibition of CYP2D6 (unknown origin); assay type: ADME
Sequence of Cytochrome P450 2D6 (P10635 whole entry): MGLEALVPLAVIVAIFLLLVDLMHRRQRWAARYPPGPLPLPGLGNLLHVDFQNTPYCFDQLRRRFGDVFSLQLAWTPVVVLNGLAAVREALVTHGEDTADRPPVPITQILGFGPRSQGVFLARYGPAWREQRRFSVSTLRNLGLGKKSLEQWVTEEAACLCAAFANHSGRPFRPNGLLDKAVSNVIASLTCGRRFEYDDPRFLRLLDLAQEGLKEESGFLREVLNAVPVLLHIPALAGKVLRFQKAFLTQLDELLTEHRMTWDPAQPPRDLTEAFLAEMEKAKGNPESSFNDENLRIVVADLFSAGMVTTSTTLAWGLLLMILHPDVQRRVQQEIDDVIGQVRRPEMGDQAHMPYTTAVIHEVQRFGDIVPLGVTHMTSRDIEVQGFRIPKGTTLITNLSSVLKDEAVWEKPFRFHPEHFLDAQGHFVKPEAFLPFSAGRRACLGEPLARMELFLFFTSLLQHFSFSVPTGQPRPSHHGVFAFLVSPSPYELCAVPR

[12] = target: T3, Cytochrome P450 1A2 (Homo sapiens, UniProt P05177); assay: Inhibition of CYP1A2 (unknown origin); assay type: ADME
T3 sequence (P05177 whole entry): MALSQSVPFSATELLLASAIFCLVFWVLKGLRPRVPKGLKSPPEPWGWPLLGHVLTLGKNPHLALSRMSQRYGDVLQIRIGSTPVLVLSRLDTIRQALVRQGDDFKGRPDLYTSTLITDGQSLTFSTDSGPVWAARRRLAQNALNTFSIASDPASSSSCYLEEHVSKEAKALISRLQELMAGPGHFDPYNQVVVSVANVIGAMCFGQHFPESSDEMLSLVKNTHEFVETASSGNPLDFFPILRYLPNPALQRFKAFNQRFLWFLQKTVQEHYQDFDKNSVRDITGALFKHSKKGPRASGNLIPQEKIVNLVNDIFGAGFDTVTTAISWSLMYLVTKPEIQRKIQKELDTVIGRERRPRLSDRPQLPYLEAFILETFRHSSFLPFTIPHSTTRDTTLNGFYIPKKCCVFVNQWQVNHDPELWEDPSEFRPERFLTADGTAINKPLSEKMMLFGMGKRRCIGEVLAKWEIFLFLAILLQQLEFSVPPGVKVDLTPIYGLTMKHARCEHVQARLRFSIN

[13] = target: Cytochrome P450 2C9 (Homo sapiens, UniProt P11712); assay: Inhibition of CYP2C9 (unknown origin); assay type: ADME
Sequence of Cytochrome P450 2C9 (P11712 whole entry): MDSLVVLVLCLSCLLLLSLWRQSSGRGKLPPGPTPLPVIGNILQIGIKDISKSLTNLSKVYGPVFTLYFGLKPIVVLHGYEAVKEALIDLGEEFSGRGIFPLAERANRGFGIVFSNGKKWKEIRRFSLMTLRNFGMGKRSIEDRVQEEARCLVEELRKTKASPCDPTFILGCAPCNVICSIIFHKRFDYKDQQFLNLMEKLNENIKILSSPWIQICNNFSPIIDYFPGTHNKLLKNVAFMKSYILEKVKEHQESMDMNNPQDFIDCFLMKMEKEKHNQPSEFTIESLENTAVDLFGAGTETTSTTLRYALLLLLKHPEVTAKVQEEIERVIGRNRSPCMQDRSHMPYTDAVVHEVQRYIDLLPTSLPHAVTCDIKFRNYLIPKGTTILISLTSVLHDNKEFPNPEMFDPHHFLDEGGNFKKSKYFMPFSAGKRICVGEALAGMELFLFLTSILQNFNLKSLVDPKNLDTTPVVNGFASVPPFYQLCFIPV

[14] = target: T4, Cytochrome P450 2C8 (Homo sapiens, UniProt P10632); assay: Inhibition of CYP2C8 (unknown origin); assay type: ADME
T4 sequence (P10632 whole entry): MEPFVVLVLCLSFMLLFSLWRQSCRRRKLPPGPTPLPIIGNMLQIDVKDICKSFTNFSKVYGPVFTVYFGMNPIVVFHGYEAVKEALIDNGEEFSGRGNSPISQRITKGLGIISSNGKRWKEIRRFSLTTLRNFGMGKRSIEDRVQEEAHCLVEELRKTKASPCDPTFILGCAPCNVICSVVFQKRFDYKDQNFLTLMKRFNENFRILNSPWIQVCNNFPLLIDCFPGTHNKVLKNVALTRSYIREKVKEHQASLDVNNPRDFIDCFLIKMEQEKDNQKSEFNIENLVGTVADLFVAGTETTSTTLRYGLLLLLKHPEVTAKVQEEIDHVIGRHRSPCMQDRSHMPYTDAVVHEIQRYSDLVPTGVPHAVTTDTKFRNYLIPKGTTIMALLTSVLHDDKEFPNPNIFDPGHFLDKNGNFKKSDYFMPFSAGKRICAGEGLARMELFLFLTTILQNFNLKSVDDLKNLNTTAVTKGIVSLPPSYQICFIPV

[15] = target: Cytochrome P450 2C19 (Homo sapiens, UniProt P33261); assay: Inhibition of CYP2C19 (unknown origin); assay type: ADME
Sequence of Cytochrome P450 2C19 (P33261 whole entry): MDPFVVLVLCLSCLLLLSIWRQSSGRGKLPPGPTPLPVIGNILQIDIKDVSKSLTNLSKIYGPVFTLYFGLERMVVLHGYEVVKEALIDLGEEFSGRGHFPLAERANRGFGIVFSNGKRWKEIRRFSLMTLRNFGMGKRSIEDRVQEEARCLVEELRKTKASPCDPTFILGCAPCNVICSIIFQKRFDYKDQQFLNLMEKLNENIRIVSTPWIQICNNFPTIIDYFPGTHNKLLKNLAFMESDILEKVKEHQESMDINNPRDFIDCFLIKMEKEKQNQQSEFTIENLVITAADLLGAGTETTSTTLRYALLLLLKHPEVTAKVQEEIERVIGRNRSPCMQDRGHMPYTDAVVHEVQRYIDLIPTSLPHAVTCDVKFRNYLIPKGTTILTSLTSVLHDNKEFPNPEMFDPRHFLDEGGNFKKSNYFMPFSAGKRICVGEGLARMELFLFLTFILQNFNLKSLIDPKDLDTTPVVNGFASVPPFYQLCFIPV

[16] = system: Rattus norvegicus; assay: Hypoglycemic activity in Sprague-Dawley rat assessed as reduction in plasma glucose level at 1 to 3 mg/kg, po treated for 16 hrs prior to glucose stimulation and measured up to 2 hrs by IPGTT; assay type: functional, organism-based
Procedure, shortened: (§3)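 Overnight-fasted 7-week-old Sprague-Dawley rats dosed by oral gavage; 16 h later glucose 1 g/kg given intraperitoneally. Tail-vein blood drawn before and at 10, 30, 60 min after loading; glucose followed up to 2 h. Plasma glucose by automatic analyzer, insulin by rat insulin ELISA; glucose AUC calculated.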

[17] = system: Rattus norvegicus; assay: Hypoglycemic activity in Sprague-Dawley rat assessed as reduction in plasma insulin level at 1 to 3 mg/kg, po treated for 16 hrs prior to glucose stimulation and measured up to 1 hr by ELISA; assay type: functional, organism-based; procedure, shortened: as §3
[18] = system: Rattus norvegicus; assay: Effect on plasma glucose level in Sprague-Dawley rat at 1 to 3 mg/kg, po measured after 16 hrs; assay type: ADME, organism-based; conditions: in vivo; procedure, shortened: as §3
[19] = system: Rattus norvegicus; assay: Effect on plasma insulin level in Sprague-Dawley rat at 1 to 3 mg/kg, po measured after 16 hrs by ELISA; assay type: ADME, organism-based; conditions: in vivo; procedure, shortened: as §3
[20] = system: Rattus norvegicus; assay: Hypoglycemic activity in Sprague-Dawley rat assessed as reduction in plasma glucose AUC at 1 mg/kg, po treated for 16 hrs prior to glucose stimulation and measured up to 2 hrs by IPGTT relative to control; assay type: functional; set-up: scale not given: the % may be the effect or the level left; procedure, shortened: as §3
[21] = system: Rattus norvegicus; assay: Hypoglycemic activity in Sprague-Dawley rat assessed as reduction in plasma glucose AUC at 3 mg/kg, po treated for 16 hrs prior to glucose stimulation and measured up to 2 hrs by IPGTT relative to control; assay type: functional; set-up: scale not given: the % may be the effect or the level left; procedure, shortened: as §3
[22] = Protein binding in human plasma; assay type: ADME, cell-free; conditions: read-out: PPB (converted)
[23] = Protein binding in rat plasma; assay type: ADME, cell-free; conditions: read-out: PPB (converted)

Row | Structure (SMILES) | EC50 [1] [nM] | %max [2] [%] | remaining at 1 h, 5 µM [3] [%] | remaining at 1 h, 5 µM [4] [%] | further results
1 | CC(O[C@H]1CC[C@]2(CCC(C)(C)CO2)CC1)c1nc(-c2ccc(CS(C)(=O)=O)c(F)c2)no1 (stereo partly specified) | 25 | 109 | 0 | 56 | –
2 | CC(O[C@H]1CC[C@]2(CC1)COC(C)(C)C2)c1nc(-c2ccc(S(C)(=O)=O)c(F)c2)no1 (mixture of isomers) | – | 109 | – | – | –
3 | C[C@@H](O[C@H]1CC[C@]2(CC1)COC(C)(C)C2)c1nc(-c2ccc(CS(C)(=O)=O)c(F)c2)no1 | 27 | 106 | – | – | –
4 | C[C@@H](O[C@H]1CC[C@@]2(CC1)CC(F)(F)CCO2)c1nc(-c2cc(F)c(CS(C)(=O)=O)c(F)c2)no1 | 27 | 106 | 97 | 91 | –
5 | CC(O[C@H]1CC[C@]2(CCCCO2)CC1)c1nc(-c2ccc(CS(C)(=O)=O)c(F)c2)no1 (stereo partly specified) | 86 | 112 | 39 | 64 | –
6 | CC(O[C@H]1CC[C@]2(CC1)COC(C)(C)C2)c1nc(-c2ccc(CS(C)(=O)=O)cc2)no1 (mixture of isomers) | 426 | 120 | – | – | –
7 | C[C@@H](O[C@H]1CC[C@@]2(CC1)CC(F)(F)CO2)c1nc(-c2cc(F)c(CS(C)(=O)=O)c(F)c2)no1 | 7 | 116 | 83 | 85 | –
8 | CC(O[C@H]1CC[C@@]2(CC1)CC(C)(C)CCO2)c1nc(-c2ccc(CS(C)(=O)=O)c(F)c2)no1 (stereo partly specified) | 29 | 113 | 0 | 53 | –
9 | C[C@@H](O[C@H]1CC[C@]2(CC1)COC(C)(C)C2)c1nc(-c2cc(F)c(CS(C)(=O)=O)cc2F)no1 | 64 | 118 | – | – | –
10 | CC(O[C@H]1CC[C@]2(CCCO2)CC1)c1nc(-c2ccc(CS(C)(=O)=O)c(F)c2)no1 (stereo partly specified) | 720 | 114 | 49 | 54 | –
11 | CC(O[C@H]1CC[C@]2(CC1)COC(C)(C)C2)c1nc(-c2ccc(CC(=O)N(C)C)c(F)c2)no1 (mixture of isomers) | 69 | 131 | – | – | –
12 | C[C@@H](O[C@H]1CC[C@]2(CCC(F)(F)CO2)CC1)c1nc(-c2cc(F)c(CS(C)(=O)=O)c(F)c2)no1 | 6 | 112 | 98 | 98 | half-life [5]: 5.1 h; clearance [6]: 8.33 mL/min/kg; Vd [7]: 3.5 L/kg; MRT [8]: 6.4 h; bioavailability [9]: 43%; IC50 [10]: > 50000 nM; IC50 [11]: > 50000 nM; IC50 [12]: > 50000 nM; IC50 [13]: > 50000 nM; IC50 [14]: > 50000 nM; IC50 [15]: > 50000 nM; Activity [16]: Active; Activity [17]: Active; Activity [18]: Non-Toxic; Activity [19]: Non-Toxic; Activity [20]: 10%; Activity [21]: 12%
13 | CC(O[C@H]1CC[C@]2(CC1)COC(C)(C)C2)c1nc(-c2ccc(C(=O)N(C)C)c(F)c2)no1 (mixture of isomers) | 2460 | 86 | – | – | –
14 | CC1(C)C[C@]2(CC[C@H](OCc3nc(-c4ccc(S(C)(=O)=O)c(F)c4)no3)CC2)CO1 | 261 | 103 | – | – | –
15 | C[C@@H](O[C@H]1CC[C@]2(CC1)COC(C)(C)C2)c1nc(-c2ccc(CS(C)(=O)=O)c(F)c2F)no1 | 301 | 77 | – | – | –
16 | CC(O[C@H]1CC[C@@]2(CC1)CC(C)(C)CO2)c1nc(-c2ccc(CS(C)(=O)=O)c(F)c2)no1 (stereo partly specified) | 31 | 115 | 15 | 55 | –
17 | C[C@H](O[C@H]1CC[C@]2(CC1)COC(C)(C)C2)c1nc(-c2ccc(CS(C)(=O)=O)c(F)c2)no1 | 430 | 106 | – | – | –
18 | CC(O[C@H]1CC[C@]2(CC1)COC(C)(C)C2)c1nc(-c2ccc(CS(C)(=O)=O)c(F)c2)no1 (mixture of isomers) | 44 | 130 | 62 | 86 | –
19 | C[C@@H](O[C@H]1CC[C@]2(CC1)COC(C)(C)C2)c1nc(-c2cc(F)c(CS(C)(=O)=O)c(F)c2)no1 | 5 | 109 | 65 | 83 | fraction unbound [22]: 0.035; fraction unbound [23]: 0.06
